Among the data in ChEMBL document CHEMBL3865853, “Synthesis and Bioevaluation of 3,6-Diaryl-[1,2,4]triazolo[4,3-b] Pyridazines as Antitubulin Agents” (ACS Med Chem Lett, 2016) are IC50, inhibition and Activity values, retold here.

Structures are written as SMILES. Active and inactive are the calls of the source. The calls are words filed in the database; no cut-off is given here.

Experiment [1] is described as follows: Cytotoxicity against human SGC7901 cells assessed as reduction in cell viability after 24 hrs by MTT assay. Conditions: SGC-7901, 24 h. It counts as functional, cell-based. The gist of the method: (§1)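 MTT viability assay on A549, HT-1080 and SGC-7901 cells; IC50 as concentration giving 50% inhibition; each experiment run in triplicate.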
A general note: Tetrazolium dyes change colour on reduction, which living cells bring about.

Experiment [2] in a line: Cytotoxicity against human A549 cells assessed as reduction in cell viability after 24 hrs by MTT assay. It counts as functional, cell-based. As to conditions: A549, 24 h. The essentials:
as §1

The nature of experiment [3]: Cytotoxicity against human HT1080 cells assessed as reduction in cell viability after 24 hrs by MTT assay. It counts as functional, cell-based. Conditions: HT-1080, 24 h. The gist of the method:
as §1

Experiment [4] is described as follows: (§2) Inhibition of pig brain tubulin polymerization measured at 1 min intervals for 90 mins by spectrophotometric analysis. Details: species or system Sus scrofa. The essentials: (§3)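 Purified tubulin incubated at room temperature with test agent (0.33–10 μM range used), paclitaxel 5.0 μM, or DMSO vehicle; polymerization followed, IC50 derived; mean ± SD of three experiments in triplicate.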

The species named for experiment [5] is Sus scrofa. The experiment is described as §2. The gist of the method:
as §3

Experiment [6] concerns A549. As to the kind of experiment: Inhibition of alpha-tubulin polymerization in human A549 cells assessed as destruction of tubulin network at 2 times IC50 after 12 hrs by DAPI/FITC-dual staining based fluorescence microscopic analysis. It counts as cell-based. The gist of the method:
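Indirect immunofluorescence of microtubule network in cultured A549 cells after treatment at 2-fold IC50 concentrations; DMSO-treated cells as vehicle control.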

Experiment [7] in a line: Cell cycle arrest in human A549 cells assessed as accumulation in G2/M phase after 12 hrs by propidium iodide-staining based FACS analysis. It counts as functional. For orientation: In flow cytometry, cells or beads pass a laser one at a time.
Experiment [8] in a line: Cell cycle arrest in human A549 cells assessed as accumulation in G2/M phase at 0.016 uM by propidium iodide-staining based FACS analysis. Conditions: TDE = time-dependent effect. It counts as functional.
Experiment [9] in a line: Cell cycle arrest in human A549 cells assessed as accumulation in G2/M phase at 0.018 uM by propidium iodide-staining based FACS analysis. It counts as functional.

As a reminder, the IC50 is the midpoint of a concentration-inhibition curve. For `COc1ccc(-c2ccc3nnc(-c4cc(OC)c(OC)c(OC)c4)n3n2)cc1`, the results for the IC50 in [1], in [2] and in experiment [3] were 260 nM, 51 nM and 17 nM, respectively.
Taken in the same sequence, the figures for `COc1ccc(-c2nnc3ccc(-c4ccc(C)cc4)nn23)c(OC)c1OC` were 4530 nM, 10400 nM and 170 nM.
In the case of `COc1cc(-c2nnc3ccc(-c4ccc(SC)cc4)nn23)cc(OC)c1OC`, the IC50 in [1] amounted to 98 nM; in [2], 280 nM; in [3], 73 nM.
In the case of `COc1cc(-c2nnc3ccc(-c4ccc(C(F)(F)F)cc4)nn23)cc(OC)c1OC`, the IC50 in experiment [1] was 2210 nM; in experiment [2], 10400 nM; in experiment [3], 1860 nM.
Regarding `COc1ccc(-c2ccc3nnc(-c4ccc(OC)c(OC)c4OC)n3n2)cc1`, the figures for the IC50 in experiment [1], in experiment [2] and in experiment [3] were 420 nM, 6980 nM and 5570 nM, respectively.
As for `COc1cc(-c2nnc3ccc(-c4cccc(Br)c4)nn23)cc(OC)c1OC`, the IC50 in [1] was 59000 nM; in experiment [2] it was 52200 nM; in experiment [3], 54500 nM.
In the case of `COc1cc(-c2nnc3ccc(-c4ccc(N)cc4)nn23)cc(OC)c1OC`, the IC50 in [1] was found to be 1230 nM; in [2], 2350 nM; in [3], 1620 nM.
`COc1cc(-c2nnc3ccc(-c4ccc(Br)cc4)nn23)cc(OC)c1OC`: the figures for the IC50 in [1], in experiment [2] and in [3] were 1280 nM, 780 nM and 150 nM, respectively.
Regarding `COc1cc(-c2nnc3ccc(-c4ccc([N+](=O)[O-])cc4)nn23)cc(OC)c1OC`, the IC50 was found to be 2380 nM in experiment [1], 3850 nM in experiment [2] and 4940 nM in [3].
For `COc1cc(-c2nnc3ccc(-c4cccc(Cl)c4)nn23)cc(OC)c1OC`, in that order: 63100 nM, 47900 nM and 60500 nM.
As to `COc1cc(-c2nnc3ccc(-c4ccc(Cl)cc4)nn23)cc(OC)c1OC`, the IC50 in experiment [1] worked out at 25 nM; in [2], 51 nM; in experiment [3] it was 450 nM.
As to `COc1ccc(-c2ccc3nnc(-c4cc(OC)c(OC)c(OC)c4)n3n2)cc1F`, the IC50 in [1] was 4170 nM; in [2], 4230 nM; in [3], 1690 nM.
As for `COc1cc(-c2nnc3ccc(-c4ccc(C#N)cc4)nn23)cc(OC)c1OC`, the IC50 in experiment [1] was 30900 nM; in experiment [2] it was 51600 nM; in experiment [3], 33500 nM.
In the case of `COc1ccc(-c2ccc3nnc(-c4ccc(OC)c(OC)c4OC)n3n2)cc1N`, the IC50 turned out to be 910 nM in experiment [1], 2620 nM in [2] and 920 nM in experiment [3].
Taken in the same sequence, the figures for `COc1cc(-c2nnc3ccc(-c4ccc(F)cc4)nn23)cc(OC)c1OC` were 2020 nM, 2180 nM and 21 nM.
For the compound `COc1ccc(-c2ccc3nnc(-c4cc(OC)c(OC)c(OC)c4)n3n2)cc1N`, the IC50 is 14 nM in [1], 8 nM in experiment [2], 12 nM in experiment [3] and 1800 nM in experiment [4]. For the same compound, the inhibition result in experiment [5] is “Dose-dependent effect”. In addition, the inhibition result in experiment [6] was “Active”. Further, the Activity result in experiment [7] is “Dose-dependent effect”; in experiment [8], “Tde”.
With `COc1ccc(-c2ccc3nnc(-c4ccc(OC)c(OC)c4OC)n3n2)cc1[N+](=O)[O-]`, the IC50 in experiment [1] stood at 9140 nM; in [2] it was 11400 nM; in experiment [3], 18200 nM.
`COc1cc(-c2nnc3ccc(-c4ccc(C)cc4)nn23)cc(OC)c1OC`: the IC50 in experiment [1] stood at 16 nM; in experiment [2], 23 nM; in experiment [3] it was 140 nM.
For the compound `COc1ccc(-c2ccc3nnc(-c4cc(OC)c(OC)c(OC)c4)n3n2)cc1[N+](=O)[O-]`, the IC50 came to 2280 nM in experiment [1], 4570 nM in experiment [2] and 6850 nM in experiment [3].
For `COc1cc(-c2nnc3ccc(-c4cccc(N)c4)nn23)cc(OC)c1OC`, the IC50 in experiment [1] was found to be 980 nM; in experiment [2] it was 2980 nM; in [3], 390 nM.
As for `COc1cc(-c2nnc3ccc(-c4cccc([N+](=O)[O-])c4)nn23)cc(OC)c1OC`, the IC50 was determined as 86400 nM in experiment [1], 90500 nM in experiment [2] and 50000 nM in [3].
As for `COc1ccc(/C=C\c2cc(OC)c(OC)c(OC)c2)cc1O` [COMBRETASTATIN A4], the IC50 in experiment [1] was 12 nM; in experiment [2] it was 9 nM; in experiment [3], 9 nM. In addition, the inhibition result in [5] is “Dose-dependent effect”. Further, the inhibition entry in experiment [6] is “Active”. In [9], the outcome was Active.
